Results: PMC9464482 (EuroIntervention : journal of EuroPCR in collaboration with …, 2021)
“Also recorded” adds a separate entry of the source. Like-named read-outs stand apart in the source and are kept apart here.

Assays:
[1] = test system: platelet function; assay: VerifyNow Base channel; assay type: in vivo, human; details: for Base channel inhibition of platelet function, mean (min-max): 15 minutes post dose
Procedure, shortened: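 STEMI patients received a single subcutaneous dose in the upper arm before pPCI (0.075, 0.090 or 0.110 mg/kg cohorts). Citrated (3.2%) whole blood was drawn pre-dose and at 15–180 min, plus 240 min for cohorts 2–3. It was tested in the VerifyNow P2Y12 cartridge Base channel (20 μM iso-TRAP plus PAR-4 activator) as percent inhibition. Time to 50% return of platelet function was also derived.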

[2] = Phase 1, healthy subjects and stable CAD patients on aspirin; cited from earlier work
[3] = Safety and tolerability; assay type: in vivo, human
[4] = Whole blood pharmacokinetics of RUC-4 in STEMI patients; assay type: in vivo, human; details: for maximum blood concentration (Cmax), mean±SD / tmax, median [min-max]: whole blood
[5] = test system: platelet function; assay type: in vivo, human; details: 15 minutes post dose
Procedure, shortened: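 Patients with STEMI were given one subcutaneous upper-arm injection before pPCI at 0.075, 0.090 or 0.110 mg/kg. Whole blood in 3.2% citrate was sampled pre-dose and at 15, 30, 45, 60, 90, 120 and 180 min, plus 240 min for cohorts 2–3. It was read on the VerifyNow P2Y12 iso-TRAP channel (3-4 μM iso-TRAP) as percent inhibition.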

[6] = test system: platelet function; details: Phase 1, sc; cited from earlier work
[7] = assay type: in vivo, human
Procedure, shortened: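 STEMI patients in three cohorts received one weight-adjusted subcutaneous injection in the outer upper arm before pPCI, at 0.075, 0.090 or 0.110 mg/kg. Platelet counts were taken pre-dose and at 1, 24 and 72 h post dose. Other blood counts and kidney and liver function analytes were also monitored for tolerability.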

[8] = test system: platelet aggregation; details: cited from earlier work
[9] = test system: platelet function; details: ref Bentur et al (submitted), cited from earlier work
[10] = test system: platelet function; details: cited from earlier work
[11] = even at peak levels of ticagrelor achieved in vivo, ref Bentur et al (submitted)

In the case of `NCC(=O)Nc1cncc(-c2nn3c(=O)cc(N4CCNCC4)nc3s2)c1` [RUC-4], the “Base channel inhibition of platelet function, mean (min-max)” value (shortened to “Base channel inhibition”) ([1]; 0.075 mg/kg sc) was 86.0% (74.2%-97.7%), the “Base channel inhibition” value ([1]; 0.090 mg/kg sc) was 92.3% (86.8%-97.1%) and the “Base channel inhibition” value ([1]; 0.110 mg/kg sc) was 93.0% (81.9%-98.6%). For the same compound, the “inhibition of the Base channel assay, on average” value ([1]; within 15 minutes, sc, all cohorts) was “more than 90%”, the “dose up to which RUC-4 was well tolerated” value [2] was “up to 0.075 mg/kg” and the “Number of patients with AEs with fatal outcome/death” value (shortened to “Number … with fatal outcome/death”) ([3]; 0.075 mg/kg sc) was 0 (0%) n/N (%). For the same compound, the “Number … with fatal outcome/death” value ([3]; 0.090 mg/kg sc) was 0 (0%) n/N (%), the “Number … with fatal outcome/death” value ([3]; 0.110 mg/kg sc) was 0 (0%) n/N (%) and the “AEs of special interest: Injection site bruising” value ([3]; Total, all doses) was 11 (41%) n/N (%). For the same compound, the “AEs of special interest: Injection site reaction” value ([3]; Total, all doses) was 1 (4%) n/N (%), the “AEs of special interest: Mild access-site bleeding” value ([3]; Total, all doses) was 6 (22%) n/N (%) and the “AEs of special interest: Severe access-site bleeding” value ([3]; Total, all doses) was 2 n/N (%). The “Bleeding according to BARC classification: 1” value ([3]; Total, all doses) was 13 n/N (%), the “Number … with fatal outcome/death” value ([3]; Total, all doses) was 0 (0%) n/N (%) and the “most common AEs (injection site bruising, access-site haematoma or bruising) rated as grade 1” value ([3]; safety cohort, all doses) was 11/16. For the same compound, the “bruising at the RUC-4 injection site” value ([3]; safety cohort, all doses, n=27) was 41%, the “vascular access-site haematoma or bruising” value ([3]; safety cohort, all doses, n=27) was 30% and the “time at which maximum whole blood concentrations were reached, mean” value ([4]; post dose, all cohorts) was 20 min. For the same compound, the “maximum blood concentration (Cmax), mean±SD” value ([4]; 0.075 mg/kg sc) was 96.7 ± 26.0 ng/mL, the “tmax, median [min-max]” value ([4]; 0.075 mg/kg sc) was 15 [15-16] minutes and the “maximum blood concentration (Cmax), mean±SD” value ([4]; 0.090 mg/kg sc) was 152.4 ± 114.0 ng/mL. The “tmax, median [min-max]” value ([4]; 0.090 mg/kg sc) was 15 [14-45] minutes, the “maximum blood concentration (Cmax), mean±SD” value ([4]; 0.110 mg/kg sc) was 129.8 ± 23.3 ng/mL and the “tmax, median [min-max]” value ([4]; 0.110 mg/kg sc) was 15 [13-45] minutes. The “inhibition of platelet function, iso-TRAP assay, mean (min-max)” value (“inhibition … iso-TRAP assay, mean (min-max)” for short) ([5]; 0.075 mg/kg sc) was 77.5% [65.7%-90.6%], the “patients with high-grade (≥77%) inhibition of the VerifyNow iso-TRAP assay” value ([5]; 0.075 mg/kg sc) was 3/8 and the “inhibition … iso-TRAP assay, mean (min-max)” value ([5]; 0.090 mg/kg sc) was 87.5% [73.8%-93.1%]. For the same compound, the “patients with high-grade (≥77%) inhibition of the VerifyNow iso-TRAP assay” value ([5]; 0.090 mg/kg sc) was 7/8, the “inhibition … iso-TRAP assay, mean (min-max)” value ([5]; 0.110 mg/kg sc) was 91.7% [76.4%-99.3%] and the “patients with high-grade (≥77%) inhibition of the VerifyNow iso-TRAP assay” value ([5]; 0.110 mg/kg sc) was 7/8. For the same compound, the “return of platelet function” value [6] was “within two hours”, the “time to high-grade inhibition of platelet function (LTA, 20 μM ADP)” value [6] was at most 15 min and the “Haemoglobin (mean, SD)” value ([7]; 24 hours post dose, Cohort 1 (0.075 mg/kg), pre-dose 14.04 (0.95)) was 13.82 (2.15) g/dL. For the same compound, the “Platelet count (mean, SD)” value ([7]; 24 hours post dose, Cohort 1 (0.075 mg/kg), pre-dose 226.38 (44.59)) was 211.13 (36.22) 109/L, the “Haemoglobin (mean, SD)” value ([7]; 24 hours post dose, Cohort 2 (0.090 mg/kg), pre-dose 13.68 (1.17)) was 13.93 (1.46) g/dL and the “Platelet count (mean, SD)” value ([7]; 24 hours post dose, Cohort 2 (0.090 mg/kg), pre-dose 294.44 (74.60)) was 273.00 (71.72) 109/L. For the same compound, the “Haemoglobin (mean, SD)” value ([7]; 24 hours post dose, Cohort 3 (0.110 mg/kg), pre-dose 14.31 (1.31)) was 13.29 (2.11) g/dL, the “Platelet count (mean, SD)” value ([7]; 24 hours post dose, Cohort 3 (0.110 mg/kg), pre-dose 283.44 (60.85)) was 238.13 (46.07) 109/L and the “Haemoglobin (mean, SD)” value ([7]; 72 hours post dose /discharge, Cohort 1 (0.075 mg/kg), pre-dose 14.04 (0.95)) was 14.10 (2.13) g/dL. For the same compound, the “Platelet count (mean, SD)” value ([7]; 72 hours post dose /discharge, Cohort 1 (0.075 mg/kg), pre-dose 226.38 (44.59)) was 214.88 (49.28) 109/L, the “Haemoglobin (mean, SD)” value ([7]; 72 hours post dose /discharge, Cohort 2 (0.090 mg/kg), pre-dose 13.68 (1.17)) was 13.96 (1.14) g/dL and the “Platelet count (mean, SD)” value ([7]; 72 hours post dose /discharge, Cohort 2 (0.090 mg/kg), pre-dose 294.44 (74.60)) was 281.67 (79.81) 109/L. For the same compound, the “Haemoglobin (mean, SD)” value ([7]; 72 hours post dose /discharge, Cohort 3 (0.110 mg/kg), pre-dose 14.31 (1.31)) was 13.75 (2.24) g/dL, the “Platelet count (mean, SD)” value ([7]; 72 hours post dose /discharge, Cohort 3 (0.110 mg/kg), pre-dose 283.44 (60.85)) was 229.00 (47.76) 109/L and the “changes in blood counts, or in kidney or liver function analytes” value ([7]; all cohorts) was “no clinically meaningful changes”. For the same compound, the thrombocytopaenia ([7]; first 72 hours post dose, all patients) was “No thrombocytopaenia; also recorded: None of the patients included in the study developed thrombocytopaenia; also recorded: did not produce thrombocytopaenia”.

In the case of `CCCCOC(=O)N1CCN(C(=O)[C@H](CP(=O)(O)O)NC(=O)c2cc(N3CC[C@H](OC)C3)nc(-c3ccccc3)n2)CC1` [Selatogrel, selatogrel], the “effect on the VerifyNow P2Y12 assay” value ([8]; single sc dose prior to PCI, patients with MI) is listed as “inhibited” and the duration of effects ([8]; single sc dose) is listed as “at least eight hours”.

In the case of `CC(=O)Oc1ccccc1C(=O)O` [aspirin], the “effect on the iso-TRAP assay” value ([9]; Supplementary Appendix 2) is given as “not affected” and the “effect on the Base channel assay” value [10, 11] is given as “not affected”.

In the case of `CC(=O)Oc1cc2c(s1)CCN(C(C(=O)C1CC1)c1ccccc1F)C2` (centres unmarked) [prasugrel], the “effect on the Base channel assay” value ([10]; doses that cause near-complete inhibition of the P2Y12 assay) is listed as “do not inhibit”.

For `CCCSc1nc(N[C@@H]2C[C@H]2c2ccc(F)c(F)c2)c2nnn([C@@H]3C[C@H](OCCO)[C@@H](O)[C@H]3O)c2n1` [ticagrelor], the “inhibition of the iso-TRAP assay” value ([9]; at peak levels of ticagrelor achieved in vivo) is listed as “about 20%” and the “effect on the Base channel assay” value [10, 11] is listed as “not affected”.
